Measured values reported in ChEMBL document CHEMBL3868627, “Radical scavenging and antibacterial activity of caffemides against gram positive, gram negative and clinical drug resistance bacteria” (Bioorg Med Chem Lett, 2016).

Tests used:
Staphylococcus aureus [1] = test: Antibacterial activity against Staphylococcus aureus ATCC 25923 assessed as colony forming units at 200 ug/ml measured after 6 hrs by serial dilution method (reference value: 65.66 +/- 3.51 10^6CFU); assay type: functional
Staphylococcus aureus [2] = test: Antibacterial activity against Staphylococcus aureus ATCC 25923 assessed as colony forming units at 300 ug/ml measured after 6 hrs by serial dilution method (reference value: 65.66 +/- 3.51 10^6CFU); assay type: functional
Procedure, shortened: (§1)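 Bacteria were exposed to test compound over a range of µg/ml concentrations. Viable bacteria were counted by colony forming unit (CFU) assay at set time points (6 h and 24 h for M. smegmatis and S. aureus strains), and untreated bacteria served as the control. Percentage of population killed was calculated relative to the untreated control. Values are means ± S.D of three independent trials.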

Staphylococcus aureus [3] = test: Bactericidal activity against Staphylococcus aureus ATCC 25923 at 50 ug/ml measured after 24 hrs by serial dilution method relative to control; assay type: functional
[4] = system: Mycolicibacterium smegmatis; test: Bactericidal activity against Mycobacterium smegmatis MC2 155 ATCC 700084 at 50 ug/ml measured after 6 hrs by serial dilution method relative to control; assay type: functional; procedure, shortened: as §1
Staphylococcus aureus [5] = test: Antibacterial activity against methicillin-resistant Staphylococcus aureus ATCC 43300 assessed as colony forming units at 100 ug/ml measured after 24 hrs by serial dilution method (reference value: 74 +/- 2 10^6CFU); assay type: functional; procedure, shortened: as §1
[6] = system: Mycolicibacterium smegmatis; test: Antibacterial activity against Mycobacterium smegmatis MC2 155 ATCC 700084 assessed as colony forming units at 200 ug/ml measured after 6 hrs by serial dilution method (reference value: 70 +/- 1.73 10^3CFU); assay type: functional; procedure, shortened: as §1
[7] = system: Mycolicibacterium smegmatis; test: Antibacterial activity against Mycobacterium smegmatis MC2 155 ATCC 700084 assessed as colony forming units at 10 ug/ml measured after 6 hrs by serial dilution method (reference value: 70 +/- 1.73 10^3CFU); assay type: functional; procedure, shortened: as §1
Pseudomonas aeruginosa [8] = test: Antibacterial activity against Pseudomonas aeruginosa PAO1 ATCC 15692 assessed as colony forming units at 1 ug/ml measured after 1 hr by serial dilution method (reference value: 85.33 +/- 4.04 10^8CFU); assay type: functional
Pseudomonas aeruginosa [9] = test: Antibacterial activity against Pseudomonas aeruginosa PAO1 ATCC 15692 assessed as colony forming units at 500 ug/ml measured after 1 hr by serial dilution method (reference value: 85.33 +/- 4.04 10^8CFU); assay type: functional
Pseudomonas aeruginosa [10] = test: Antibacterial activity against Pseudomonas aeruginosa PAO1 ATCC 15692 assessed as colony forming units at 100 ug/ml measured after 3 hr by serial dilution method (reference value: 141.66 +/- 7.5 10^8CFU); assay type: functional
Staphylococcus aureus [11] = test: Antibacterial activity against Staphylococcus aureus ATCC 25923 assessed as colony forming units at 500 ug/ml measured after 6 hrs by serial dilution method (reference value: 65.66 +/- 3.51 10^6CFU); assay type: functional; procedure, shortened: as §1
Pseudomonas aeruginosa [12] = test: Bactericidal activity against Pseudomonas aeruginosa PAO1 ATCC 15692 at >300 ug/ml measured after 1 and 3 hrs by serial dilution method relative to control; assay type: functional
[13] = system: Mycolicibacterium smegmatis; test: Antibacterial activity against Mycobacterium smegmatis MC2 155 ATCC 700084 assessed as colony forming units at 500 ug/ml measured after 24 hrs by serial dilution method (reference value: 84 +/- 4.35 10^3CFU); assay type: functional; procedure, shortened: as §1
[14] = system: Mycolicibacterium smegmatis; test: Antibacterial activity against Mycobacterium smegmatis MC2 155 ATCC 700084 assessed as colony forming units at 100 ug/ml measured after 24 hrs by serial dilution method (reference value: 84 +/- 4.35 10^3CFU); assay type: functional; procedure, shortened: as §1
Pseudomonas aeruginosa [15] = test: Antibacterial activity against Pseudomonas aeruginosa PAO1 ATCC 15692 assessed as colony forming units at 300 ug/ml measured after 3 hr by serial dilution method (reference value: 141.66 +/- 7.5 10^8CFU); assay type: functional
[16] = system: Mycolicibacterium smegmatis; test: Antibacterial activity against Mycobacterium smegmatis MC2 155 ATCC 700084 assessed as colony forming units at 50 ug/ml measured after 24 hrs by serial dilution method (reference value: 84 +/- 4.35 10^3CFU); assay type: functional; procedure, shortened: as §1
Staphylococcus aureus [17] = test: Antibacterial activity against Staphylococcus aureus ATCC 25923 assessed as colony forming units at 1 ug/ml measured after 6 hrs by serial dilution method (reference value: 65.66 +/- 3.51 10^6CFU); assay type: functional
Staphylococcus aureus [18] = test: Antibacterial activity against Staphylococcus aureus ATCC 25923 assessed as colony forming units at 10 ug/ml measured after 6 hrs by serial dilution method (reference value: 65.66 +/- 3.51 10^6CFU); assay type: functional
[19] = system: Mycolicibacterium smegmatis; test: Antibacterial activity against Mycobacterium smegmatis MC2 155 ATCC 700084 measured after 72 hrs by serial dilution method; assay type: functional
[20] = system: Mycolicibacterium smegmatis; test: Antibacterial activity against Mycobacterium smegmatis MC2 155 ATCC 700084 assessed as colony forming units at 1 ug/ml measured after 6 hrs by serial dilution method (reference value: 70 +/- 1.73 10^3CFU); assay type: functional; procedure, shortened: as §1
Pseudomonas aeruginosa [21] = test: Antibacterial activity against Pseudomonas aeruginosa PAO1 ATCC 15692 measured after 1 to 3 hrs by serial dilution method
Staphylococcus aureus [22] = test: Antibacterial activity against Staphylococcus aureus ATCC 25923 assessed as colony forming units at 100 ug/ml measured after 24 hrs by serial dilution method (reference value: 77.66 +/- 5.13 10^6CFU); assay type: functional
Staphylococcus aureus [23] = test: Antibacterial activity against Staphylococcus aureus ATCC 25923 assessed as colony forming units at 200 ug/ml measured after 24 hrs by serial dilution method (reference value: 77.66 +/- 5.13 10^6CFU); assay type: functional
Staphylococcus aureus [24] = test: Bactericidal activity against methicillin-resistant Staphylococcus aureus ATCC 43300 at 50 ug/ml measured after 24 hrs by serial dilution method relative to control; assay type: functional; procedure, shortened: as §1
[25] = system: Mycolicibacterium smegmatis; test: Antibacterial activity against Mycobacterium smegmatis MC2 155 ATCC 700084 assessed as colony forming units at 300 ug/ml measured after 24 hrs by serial dilution method (reference value: 84 +/- 4.35 10^3CFU); assay type: functional; procedure, shortened: as §1
[26] = system: Mycolicibacterium smegmatis; test: Antibacterial activity against Mycobacterium smegmatis MC2 155 ATCC 700084 assessed as colony forming units at 10 ug/ml measured after 24 hrs by serial dilution method (reference value: 84 +/- 4.35 10^3CFU); assay type: functional; procedure, shortened: as §1
Staphylococcus aureus [27] = test: Antibacterial activity against Staphylococcus aureus ATCC 25923 assessed as colony forming units at 1 ug/ml measured after 24 hrs by serial dilution method (reference value: 77.66 +/- 5.13 10^6CFU); assay type: functional
Staphylococcus aureus [28] = test: Antibacterial activity against Staphylococcus aureus ATCC 25923 assessed as colony forming units at 10 ug/ml measured after 24 hrs by serial dilution method (reference value: 77.66 +/- 5.13 10^6CFU); assay type: functional
[29] = system: Mycolicibacterium smegmatis; test: Bactericidal activity against Mycobacterium smegmatis MC2 155 ATCC 700084 at 50 ug/ml measured after 24 hrs by serial dilution method relative to control; assay type: functional; procedure, shortened: as §1
Staphylococcus aureus [30] = test: Bactericidal activity against methicillin-resistant Staphylococcus aureus ATCC 43300 at >100 ug/ml measured after 6 and 24 hrs by serial dilution method relative to control; assay type: functional; procedure, shortened: as §1

Row | Compound | Activity (Staphylococcus aureus [1]) | Activity (Staphylococcus aureus [2]) | Activity (Staphylococcus aureus [3]) | Activity [4] | Activity (Staphylococcus aureus [5]) | Activity [6] | Activity [7] | Activity (Pseudomonas aeruginosa [8]) | Activity (Pseudomonas aeruginosa [9]) | Activity (Pseudomonas aeruginosa [10]) | Activity (Staphylococcus aureus [11]) | Activity (Pseudomonas aeruginosa [12]) | Activity [13] | Activity [14] | Activity (Pseudomonas aeruginosa [15]) | Activity [16] | Activity (Staphylococcus aureus [17]) | Activity (Staphylococcus aureus [18]) | Activity [19] | Activity [20] | other results
1 | O=C(/C=C/c1ccc(O)c(O)c1)Nc1ccccc1Nc1ccccc1 | 0 ×10⁶ CFU | 0 ×10⁶ CFU | 68.2% | 51.9% | 11.33 ×10⁶ CFU | 15 ×10³ CFU | 38.33 ×10³ CFU | 61 ×10⁸ CFU | 0 ×10⁸ CFU | 32.66 ×10⁸ CFU | 0 ×10⁶ CFU | 100% | 0 ×10³ CFU | 8 ×10³ CFU | 0 ×10⁸ CFU | 18.33 ×10³ CFU | 42 ×10⁶ CFU | 40 ×10⁶ CFU | Dose-dependent effect | 52.33 ×10³ CFU | Activity (Pseudomonas aeruginosa [21]): Dose-dependent effect; Activity (Staphylococcus aureus [22]): 11.66 ×10⁶ CFU; Activity (Staphylococcus aureus [23]): 0 ×10⁶ CFU; Activity (Staphylococcus aureus [24]): 61.2%; Activity [25]: 0 ×10³ CFU; Activity [26]: 35.33 ×10³ CFU; Activity (Staphylococcus aureus [27]): 68.33 ×10⁶ CFU; Activity (Staphylococcus aureus [28]): 40 ×10⁶ CFU; Activity [29]: 78.1%; Activity (Staphylococcus aureus [30]): 100%
2 | Cc1ccc(O)c(NC(=O)/C=C/c2ccc(O)c(O)c2)c1 | 4.66 ×10⁶ CFU | 0 ×10⁶ CFU | 89.6% | 63.8% | 15.66 ×10⁶ CFU | 6.33 ×10³ CFU | 42.66 ×10³ CFU | 62 ×10⁸ CFU | 0 ×10⁸ CFU | 69.66 ×10⁸ CFU | 0 ×10⁶ CFU | 100% | 0 ×10³ CFU | 36.33 ×10³ CFU | 0 ×10⁸ CFU | 45.66 ×10³ CFU | 26.33 ×10⁶ CFU | 25.66 ×10⁶ CFU | Dose-dependent effect | 65.66 ×10³ CFU | Activity (Pseudomonas aeruginosa [21]): Dose-dependent effect; Activity (Staphylococcus aureus [22]): 0 ×10⁶ CFU; Activity (Staphylococcus aureus [23]): 0 ×10⁶ CFU; Activity (Staphylococcus aureus [24]): 64.8%; Activity [25]: 0 ×10³ CFU; Activity [26]: 58 ×10³ CFU; Activity (Staphylococcus aureus [27]): 75.66 ×10⁶ CFU; Activity (Staphylococcus aureus [28]): 63 ×10⁶ CFU; Activity [29]: 45.6%; Activity (Staphylococcus aureus [30]): 100%
